Peptide text beside a SMILES is read from it. * marks the point of attachment. X1 = C=CCN1CCC[C@H]1CNC(=O)c1cc(CCCSC2CC(=O)N(CCCCCC(=O)*)C2=O)cc(OC)c1OC
molecular target: D(2) dopamine receptor (Homo sapiens, UniProt P14416); experiment: Displacement of [3H]spiperone from human D2 receptor transfected in HEK cells; type: cell-based, HEK293; details: not given
Sequence (P14416 whole entry): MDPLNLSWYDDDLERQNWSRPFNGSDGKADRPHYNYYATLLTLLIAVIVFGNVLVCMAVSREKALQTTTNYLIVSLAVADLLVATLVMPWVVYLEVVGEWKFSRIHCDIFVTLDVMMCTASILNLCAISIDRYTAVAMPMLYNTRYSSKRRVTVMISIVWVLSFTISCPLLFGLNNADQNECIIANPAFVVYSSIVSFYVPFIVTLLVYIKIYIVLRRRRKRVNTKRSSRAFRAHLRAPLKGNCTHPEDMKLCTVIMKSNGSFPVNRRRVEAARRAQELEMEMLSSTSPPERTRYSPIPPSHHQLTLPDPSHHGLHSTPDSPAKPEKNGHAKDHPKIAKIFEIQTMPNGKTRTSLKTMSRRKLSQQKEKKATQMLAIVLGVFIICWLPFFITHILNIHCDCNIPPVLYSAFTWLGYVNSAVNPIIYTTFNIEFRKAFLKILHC

Ki [µM] | Compound
0.0123 | C=CCN1CCC[C@H]1CNC(=O)c1cc(CCCSC2CC(=O)N(CCCCCC(=O)NCC(=O)N[C@@H](Cc3c[nH]c4ccccc34)C(=O)N[C@H](C(=O)N[C@@H](CC(C)C)C(=O)N[C@@H](CC(=O)O)C(=O)N[C@@H](CO)C(=O)N[C@@H](C)C(=O)NCC(=O)N[C@@H](Cc3ccc(O)cc3)C(=O)N[C@@H](CC(C)C)C(=O)N[C@@H](CC(C)C)C(=O)NCC(=O)N[C@@H](CCCCN)C(=O)N[C@H](C(=O)N[C@@H](CC(=O)O)C(=O)N[C@@H](CC(C)C)C(=O)N[C@@H](CCCCN)C(=O)N[C@@H](C)C(=O)N[C@@H](CC(C)C)C(=O)N[C@@H](C)C(=O)N[C@@H](C)C(=O)N[C@@H](CC(C)C)C(=O)N[C@@H](C)C(=O)N[C@@H](CCCCN)C(=O)N[C@@H](CCCCN)C(=O)N[C@H](C(=O)N[C@@H](CC(C)C)C(=O)O)[C@@H](C)CC)[C@@H](C)CC)[C@@H](C)O)C2=O)cc(OC)c1OC (some centres not stated) (X1-GWTLDSAGYLLGKIDLKALAALAKKIL-OH)
0.0358 | C=CCN1CCC[C@H]1CNC(=O)c1cc(CCCSC2CC(=O)N(CCCCCC(=O)NCCOCCOCCOCCOCCOCCOCCC(=O)N[C@H](C(=O)N[C@@H](Cc3ccccc3)C(=O)N[C@@H](Cc3ccccc3)C(=O)N[C@@H](Cc3ccc(O)cc3)C(=O)NCC(=O)NCC(=O)N[C@@H](CO)C(=O)N[C@@H](CCCNC(=N)N)C(=O)NCC(=O)N[C@@H](CCCCNC(=O)CN3CCN(CC(=O)O)CCN(CC(=O)O)CCN(CC(=O)O)CC3)C(=O)N[C@@H](CCCNC(=N)N)C(=O)N[C@@H](CC(N)=O)C(=O)N[C@@H](CC(N)=O)C(=O)N[C@@H](Cc3ccccc3)C(=O)N[C@@H](CCCCN)C(=O)N[C@H](C(=O)N[C@@H](CCC(=O)O)C(=O)N[C@@H](CCC(=O)O)C(=O)N[C@@H](Cc3ccc(O)cc3)C(=O)O)[C@@H](C)O)[C@@H](C)O)C2=O)cc(OC)c1OC (some centres not stated)
0.00147 | C=CCN1CCC[C@H]1CNC(=O)c1cc(CCCSC2CC(=O)N(CCCCCC(=O)NCCOCCOCCOCCOCCC(=O)N[C@@H](Cc3cnc[nH]3)C(=O)N[C@@H](C)C(=O)N[C@H](C(=O)N[C@@H](Cc3ccc(O)cc3)C(=O)N3CCC[C@H]3C(=O)N[C@@H](CCCNC(=N)N)C(=O)N[C@@H](Cc3cnc[nH]3)C(=O)O)[C@@H](C)CC)C2=O)cc(OC)c1OC (some centres not stated)
> 1 | H-VQRKRQKLMP-OH
0.013 | C=CCN1CCC[C@H]1CNC(=O)c1cc(CCCSC2CC(=O)N(CCCCCC(=O)N[C@H](C(=O)N[C@@H](CCC(N)=O)C(=O)N[C@@H](CCCNC(=N)N)C(=O)N[C@@H](CCCCN)C(=O)N[C@@H](CCCNC(=N)N)C(=O)N[C@@H](CCC(N)=O)C(=O)N[C@@H](CCCCN)C(=O)N[C@@H](CC(C)C)C(=O)N[C@@H](CCSC)C(=O)N3CCC[C@H]3C(=O)O)C(C)C)C2=O)cc(OC)c1OC (some centres not stated) (X1-VQRKRQKLMP-OH)
0.00063 | C=CCN1CCC[C@H]1CNC(=O)c1cc(CCCF)ccc1OC
0.0284 | C=CCN1CCC[C@H]1CNC(=O)c1cc(CCCSC2CC(=O)N(CCCCCC(=O)NCCCC(=O)N[C@@H](Cc3cnc[nH]3)C(=O)N[C@@H](C)C(=O)N[C@H](C(=O)N[C@@H](Cc3ccc(O)cc3)C(=O)N3CCC[C@H]3C(=O)N[C@@H](CCCNC(=N)N)C(=O)N[C@@H](Cc3cnc[nH]3)C(=O)O)[C@@H](C)CC)C2=O)cc(OC)c1OC (some centres not stated)
0.0303 | C=CCN1CCC[C@H]1CNC(=O)c1cc(CCCSC2CC(=O)N(CCCCCC(=O)NCCOCCOCC(=O)N[C@@H](Cc3cnc[nH]3)C(=O)N[C@@H](C)C(=O)N[C@H](C(=O)N[C@@H](Cc3ccc(O)cc3)C(=O)N3CCC[C@H]3C(=O)N[C@@H](CCCNC(=N)N)C(=O)N[C@@H](Cc3cnc[nH]3)C(=O)O)[C@@H](C)CC)C2=O)cc(OC)c1OC (some centres not stated)
0.0642 | C=CCN1CCC[C@H]1CNC(=O)c1cc(CCCSC2CC(=O)N(CCCCCC(=O)N[C@H](C(=O)N[C@@H](Cc3ccccc3)C(=O)N[C@@H](Cc3ccccc3)C(=O)N[C@@H](Cc3ccc(O)cc3)C(=O)NCC(=O)NCC(=O)N[C@@H](CO)C(=O)N[C@@H](CCCNC(=N)N)C(=O)NCC(=O)N[C@@H](CCCCNC(=O)CN3CCN(CC(=O)O)CCN(CC(=O)O)CCN(CC(=O)O)CC3)C(=O)N[C@@H](CCCNC(=N)N)C(=O)N[C@@H](CC(N)=O)C(=O)N[C@@H](CC(N)=O)C(=O)N[C@@H](Cc3ccccc3)C(=O)N[C@@H](CCCC[n+]3c(C)cc(/C=C/C=C/c4ccc(N(C)C)cc4)cc3C)C(=O)N[C@H](C(=O)N[C@@H](CCC(=O)O)C(=O)N[C@@H](CCC(=O)O)C(=O)N[C@@H](Cc3ccc(O)cc3)C(=O)O)[C@@H](C)O)[C@@H](C)O)C2=O)cc(OC)c1OC (some centres not stated)
0.00731 | C=CCN1CCC[C@H]1CNC(=O)c1cc(CCCSC2CC(=O)N(CCCCCC(=O)NCCOCCOCCOCCOCCC(N)=O)C2=O)cc(OC)c1OC (some centres not stated)
0.00814 | C=CCN1CCC[C@H]1CNC(=O)c1cc(CCCSC2CC(=O)N(CCCCCC(=O)N[C@@H](CCCNC(=N)N)C(=O)N[C@@H](CCC(N)=O)C(=O)N[C@H](C(=O)N[C@@H](CCCCN)C(=O)N[C@H](C(=O)N[C@@H](Cc3c[nH]c4ccccc34)C(=O)N[C@@H](Cc3ccccc3)C(=O)N[C@@H](CCC(N)=O)C(=O)N[C@@H](CC(N)=O)C(=O)N[C@@H](CCCNC(=N)N)C(=O)N[C@@H](CCCNC(=N)N)C(=O)N[C@@H](CCSC)C(=O)N[C@@H](CCCCN)C(=O)N[C@@H](Cc3c[nH]c4ccccc34)C(=O)N[C@@H](CCCCN)C(=O)N[C@@H](CCCCN)C(=O)O)[C@@H](C)CC)[C@@H](C)CC)C2=O)cc(OC)c1OC (some centres not stated)
0.0103 | C=CCN1CCC[C@H]1CNC(=O)c1cc(CCCSC2CC(=O)N(CCCCCC(=O)N[C@@H](Cc3cnc[nH]3)C(=O)N[C@@H](C)C(=O)N[C@H](C(=O)N[C@@H](Cc3ccc(O)cc3)C(=O)N3CCC[C@H]3C(=O)N[C@@H](CCCNC(=N)N)C(=O)N[C@@H](Cc3cnc[nH]3)C(=O)O)[C@@H](C)CC)C2=O)cc(OC)c1OC (some centres not stated)
0.0428 | C=CCN1CCC[C@H]1CNC(=O)c1cc(CCCSC2CC(=O)N(CCCCCC(=O)NCCOCCOCCOCCOCCOCCOCCOCCOCCC(=O)N[C@H](C(=O)N[C@@H](Cc3ccccc3)C(=O)N[C@@H](Cc3ccccc3)C(=O)N[C@@H](Cc3ccc(O)cc3)C(=O)NCC(=O)NCC(=O)N[C@@H](CO)C(=O)N[C@@H](CCCNC(=N)N)C(=O)NCC(=O)N[C@@H](CCCCNC(=O)CN3CCN(CC(=O)O)CCN(CC(=O)O)CCN(CC(=O)O)CC3)C(=O)N[C@@H](CCCNC(=N)N)C(=O)N[C@@H](CC(N)=O)C(=O)N[C@@H](CC(N)=O)C(=O)N[C@@H](Cc3ccccc3)C(=O)N[C@@H](CCCCN)C(=O)N[C@H](C(=O)N[C@@H](CCC(=O)O)C(=O)N[C@@H](CCC(=O)O)C(=O)N[C@@H](Cc3ccc(O)cc3)C(=O)O)[C@@H](C)O)[C@@H](C)O)C2=O)cc(OC)c1OC (some centres not stated)
0.0539 | C=CCN1CCC[C@H]1CNC(=O)c1cc(CCCSC2CC(=O)N(CCCCCC(=O)NCCOCCOCCOCCOCCOCCOCCOCCOCCC(=O)N[C@@H](Cc3cnc[nH]3)C(=O)N[C@@H](C)C(=O)N[C@H](C(=O)N[C@@H](Cc3ccc(O)cc3)C(=O)N3CCC[C@H]3C(=O)N[C@@H](CCCNC(=N)N)C(=O)N[C@@H](Cc3cnc[nH]3)C(=O)O)[C@@H](C)CC)C2=O)cc(OC)c1OC (some centres not stated)
0.00969 | C=CCN1CCC[C@H]1CNC(=O)c1cc(CCCSC2CC(=O)N(CCCCCC(=O)N[C@@H](CCCNC(=N)N)C(=O)N[C@@H](CCCCN)C(=O)N[C@@H](CCCCN)C(=O)N[C@@H](CCCNC(=N)N)C(=O)N[C@@H](CCCNC(=N)N)C(=O)N[C@@H](CCC(N)=O)C(=O)N[C@@H](CCCNC(=N)N)C(=O)N[C@@H](CCCNC(=N)N)C(=O)N[C@@H](CCCNC(=N)N)C(=O)O)C2=O)cc(OC)c1OC (some centres not stated)
0.0215 | C=CCN1CCC[C@H]1CNC(=O)c1cc(CCCSC2CC(=O)N(CCCCCC(=O)NCC(=O)N[C@@H](CCCNC(=N)N)C(=O)N[C@@H](CCCCN)C(=O)N[C@@H](CCCCN)C(=O)N[C@@H](CCCNC(=N)N)C(=O)N[C@@H](CCCNC(=N)N)C(=O)N[C@@H](CCC(N)=O)C(=O)N[C@@H](CCCNC(=N)N)C(=O)N[C@@H](CCCNC(=N)N)C(=O)N[C@@H](CCCNC(=N)N)C(=O)N3CCC[C@H]3C(=O)N3CCC[C@H]3C(=O)N[C@@H](CCC(N)=O)C(=O)O)C2=O)cc(OC)c1OC (some centres not stated)
0.0261 | C=CCN1CCC[C@H]1CNC(=O)c1cc(CCCSC2CC(=O)N(CCCCCC(=O)NCCOCCOCCOCCOCCC(=O)N[C@H](C(=O)N[C@@H](Cc3ccccc3)C(=O)N[C@@H](Cc3ccccc3)C(=O)N[C@@H](Cc3ccc(O)cc3)C(=O)NCC(=O)NCC(=O)N[C@@H](CO)C(=O)N[C@@H](CCCNC(=N)N)C(=O)NCC(=O)N[C@@H](CCCCNC(=O)CN3CCN(CC(=O)O)CCN(CC(=O)O)CCN(CC(=O)O)CC3)C(=O)N[C@@H](CCCNC(=N)N)C(=O)N[C@@H](CC(N)=O)C(=O)N[C@@H](CC(N)=O)C(=O)N[C@@H](Cc3ccccc3)C(=O)N[C@@H](CCCCN)C(=O)N[C@H](C(=O)N[C@@H](CCC(=O)O)C(=O)N[C@@H](CCC(=O)O)C(=O)N[C@@H](Cc3ccc(O)cc3)C(=O)O)[C@@H](C)O)[C@@H](C)O)C2=O)cc(OC)c1OC (some centres not stated)
0.0253 | C=CCN1CCC[C@H]1CNC(=O)c1cc(CCCSC2CC(=O)N(CCCCCC(=O)NCCOCCOCCOCCOCCOCCOCCOCCOCCOCCOCCOCCOCCC(=O)N[C@@H](Cc3cnc[nH]3)C(=O)N[C@@H](C)C(=O)N[C@H](C(=O)N[C@@H](Cc3ccc(O)cc3)C(=O)N3CCC[C@H]3C(=O)N[C@@H](CCCNC(=N)N)C(=O)N[C@@H](Cc3cnc[nH]3)C(=O)O)[C@@H](C)CC)C2=O)cc(OC)c1OC (some centres not stated)
0.0274 | C=CCN1CCC[C@H]1CNC(=O)c1cc(CCCSC2CC(=O)N(CCCCCC(=O)NCCOCCOCCOCCOCCOCCOCCC(=O)N[C@@H](Cc3cnc[nH]3)C(=O)N[C@@H](C)C(=O)N[C@H](C(=O)N[C@@H](Cc3ccc(O)cc3)C(=O)N3CCC[C@H]3C(=O)N[C@@H](CCCNC(=N)N)C(=O)N[C@@H](Cc3cnc[nH]3)C(=O)O)[C@@H](C)CC)C2=O)cc(OC)c1OC (some centres not stated)
0.0273 | C=CCN1CCC[C@H]1CNC(=O)c1cc(CCCSC2CC(=O)N(CCCCCC(=O)N[C@H](C(=O)N[C@@H](Cc3cnc[nH]3)C(=O)N[C@@H](CCCNC(=N)N)C(=O)N3CCC[C@H]3C(=O)N3CCC[C@H]3C(=O)N[C@@H](CCSC)C(=O)N[C@@H](Cc3c[nH]c4ccccc34)C(=O)N[C@@H](CO)C(=O)N3CCC[C@H]3C(=O)N[C@H](C(=O)N[C@@H](Cc3c[nH]c4ccccc34)C(=O)N3CCC[C@H]3C(=O)O)C(C)C)[C@@H](C)O)C2=O)cc(OC)c1OC (some centres not stated) (X1-THRPPMWSPVWP-OH)

tested on: not listed separately; experiment: Cytotoxicity against hCMEC/D3 cells at 0.1 to 50 uM after 4 hrs by Alamar Blue assay; type: cell-based; details: human, hcmec/d3, 4 h; call rule not given here
How it was run: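 Cytotoxicity was tested by AlamarBlue on hCMEC/D3 cells, the same cells used for the calcein assay. The read-out is the fall in metabolic activity, seen as reduced redox potential of viable cells.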

Compound | Activity
C=CCN1CCC[C@H]1CNC(=O)c1cc(CCCSC2CC(=O)N(CCCCCC(=O)NCCOCCOCCOCCOCCC(=O)N[C@@H](Cc3cnc[nH]3)C(=O)N[C@@H](C)C(=O)N[C@H](C(=O)N[C@@H](Cc3ccc(O)cc3)C(=O)N3CCC[C@H]3C(=O)N[C@@H](CCCNC(=N)N)C(=O)N[C@@H](Cc3cnc[nH]3)C(=O)O)[C@@H](C)CC)C2=O)cc(OC)c1OC (some centres not stated) | Non-toxic

tested on: not listed separately; experiment: Activity at P-gp in hCMEC/D3 cells at 0.1 to 50 uM after 15 mins by calcein-AM assay; type: ADME, cell-based; details: human, cmec/d3, 0.25 h

Activity | Compound
Not Active | C=CCN1CCC[C@H]1CNC(=O)c1cc(CCCSC2CC(=O)N(CCCCCC(=O)NCCOCCOCCOCCOCCC(=O)N[C@@H](Cc3cnc[nH]3)C(=O)N[C@@H](C)C(=O)N[C@H](C(=O)N[C@@H](Cc3ccc(O)cc3)C(=O)N3CCC[C@H]3C(=O)N[C@@H](CCCNC(=N)N)C(=O)N[C@@H](Cc3cnc[nH]3)C(=O)O)[C@@H](C)CC)C2=O)cc(OC)c1OC (some centres not stated)

Source: ChEMBL document CHEMBL3259715, “Shuttle-cargo fusion molecules of transport peptides and the hD2/3 receptor antagonist fallypride: a feasible approach to preserve ligand-receptor binding?” (J Med Chem, 2014)
